{"source": "ChEMBL document CHEMBL5329211", "about": "“Selective isoxazolopyrimidine PAT1 (SLC26A6) inhibitors for therapy of intestinal disorders” (RSC Med Chem, 2023)", "key": {"[1]": {"molecular_target": "T1, Chloride anion exchanger (Homo sapiens) (UniProt P40879)", "T1 sequence (whole entry)": "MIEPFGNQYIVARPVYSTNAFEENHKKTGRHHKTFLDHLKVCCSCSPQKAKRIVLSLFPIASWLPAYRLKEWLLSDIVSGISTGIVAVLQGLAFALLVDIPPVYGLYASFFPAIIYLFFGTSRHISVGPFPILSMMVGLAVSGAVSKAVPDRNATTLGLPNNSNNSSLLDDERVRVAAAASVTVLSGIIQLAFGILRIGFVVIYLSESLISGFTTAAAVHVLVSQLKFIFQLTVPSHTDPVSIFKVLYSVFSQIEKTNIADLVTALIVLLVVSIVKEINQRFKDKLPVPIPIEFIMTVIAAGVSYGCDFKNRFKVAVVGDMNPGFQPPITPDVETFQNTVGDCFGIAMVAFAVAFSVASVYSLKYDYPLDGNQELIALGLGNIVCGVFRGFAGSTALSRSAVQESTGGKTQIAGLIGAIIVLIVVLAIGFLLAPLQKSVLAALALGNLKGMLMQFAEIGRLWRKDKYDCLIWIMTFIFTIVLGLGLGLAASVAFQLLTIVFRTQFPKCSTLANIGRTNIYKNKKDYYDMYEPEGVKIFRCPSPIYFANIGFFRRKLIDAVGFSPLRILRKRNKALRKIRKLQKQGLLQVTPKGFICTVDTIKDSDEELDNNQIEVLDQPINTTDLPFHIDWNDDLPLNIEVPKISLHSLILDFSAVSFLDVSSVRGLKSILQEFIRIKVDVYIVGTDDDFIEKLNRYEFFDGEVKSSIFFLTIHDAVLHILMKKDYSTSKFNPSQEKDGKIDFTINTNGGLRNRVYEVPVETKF", "assay": "Inhibition of SLC26A3 (unknown origin) expressed in rat FRT cells coexpressing YFP halide-sensing protein assessed as iodide-chloride exchange at 25 uM incubated for 2 sec by fluorescence quenching analysis", "assay_type": "cell-based"}, "[2]": {"tested_on": "Mus musculus", "assay": "In vivo inhibition of PAT1 in intestinal closed-loop CD-1 mouse model assessed as reduction in loop fluid volume in ileum measured for 30 mins", "assay_type": "functional, organism-based", "method_in_brief": "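Mice (wild-type CD1 or homozygous F508del CF, 10-16 wk, both sexes) fasted 24 h with free access to 5% dextrose water. Under isoflurane at 36-38 °C, 2-3 ileal loops (2-3 cm) were tied off and injected with 100 µL PBS pH 7.4 containing 30 µM inhibitor, 10 µM tenapanor or 0.1% DMSO vehicle. Loops removed at 0 or 30 min in separate mice; length and weight measured for fluid absorption. One-way ANOVA with Newman-Keuls.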"}, "[3]": {"molecular_target": "Solute carrier family 26 member 6 (Mus musculus) (UniProt Q8CIW6)", "sequence (Q8CIW6 whole entry, looked up)": "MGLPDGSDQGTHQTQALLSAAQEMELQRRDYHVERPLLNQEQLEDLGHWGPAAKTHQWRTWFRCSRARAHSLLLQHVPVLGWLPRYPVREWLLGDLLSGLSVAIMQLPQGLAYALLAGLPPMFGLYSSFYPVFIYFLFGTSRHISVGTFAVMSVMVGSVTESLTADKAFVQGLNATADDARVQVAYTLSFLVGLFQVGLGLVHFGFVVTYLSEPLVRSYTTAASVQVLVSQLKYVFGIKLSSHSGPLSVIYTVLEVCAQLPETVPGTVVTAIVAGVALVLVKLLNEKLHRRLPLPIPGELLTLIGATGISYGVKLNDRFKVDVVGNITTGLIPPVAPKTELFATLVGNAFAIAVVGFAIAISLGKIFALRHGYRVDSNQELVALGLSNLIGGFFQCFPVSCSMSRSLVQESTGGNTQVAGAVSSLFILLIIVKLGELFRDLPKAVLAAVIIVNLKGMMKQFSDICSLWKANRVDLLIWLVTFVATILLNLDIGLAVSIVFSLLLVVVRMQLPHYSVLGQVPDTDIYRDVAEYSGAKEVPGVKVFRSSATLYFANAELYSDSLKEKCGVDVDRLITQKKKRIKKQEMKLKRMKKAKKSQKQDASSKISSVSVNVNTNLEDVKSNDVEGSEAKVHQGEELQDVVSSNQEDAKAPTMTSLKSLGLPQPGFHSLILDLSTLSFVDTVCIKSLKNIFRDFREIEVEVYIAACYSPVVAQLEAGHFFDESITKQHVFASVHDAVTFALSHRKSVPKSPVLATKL", "assay": "Inhibition of SLC26A6 (unknown origin) expressed in rat FRT cells coexpressing YFP halide-sensing protein assessed as iodide-chloride exchange incubated for 2 sec by fluorescence quenching analysis"}, "[4]": {"molecular_target": "T2, Pendrin (Homo sapiens) (UniProt O43511)", "T2 sequence (whole entry)": "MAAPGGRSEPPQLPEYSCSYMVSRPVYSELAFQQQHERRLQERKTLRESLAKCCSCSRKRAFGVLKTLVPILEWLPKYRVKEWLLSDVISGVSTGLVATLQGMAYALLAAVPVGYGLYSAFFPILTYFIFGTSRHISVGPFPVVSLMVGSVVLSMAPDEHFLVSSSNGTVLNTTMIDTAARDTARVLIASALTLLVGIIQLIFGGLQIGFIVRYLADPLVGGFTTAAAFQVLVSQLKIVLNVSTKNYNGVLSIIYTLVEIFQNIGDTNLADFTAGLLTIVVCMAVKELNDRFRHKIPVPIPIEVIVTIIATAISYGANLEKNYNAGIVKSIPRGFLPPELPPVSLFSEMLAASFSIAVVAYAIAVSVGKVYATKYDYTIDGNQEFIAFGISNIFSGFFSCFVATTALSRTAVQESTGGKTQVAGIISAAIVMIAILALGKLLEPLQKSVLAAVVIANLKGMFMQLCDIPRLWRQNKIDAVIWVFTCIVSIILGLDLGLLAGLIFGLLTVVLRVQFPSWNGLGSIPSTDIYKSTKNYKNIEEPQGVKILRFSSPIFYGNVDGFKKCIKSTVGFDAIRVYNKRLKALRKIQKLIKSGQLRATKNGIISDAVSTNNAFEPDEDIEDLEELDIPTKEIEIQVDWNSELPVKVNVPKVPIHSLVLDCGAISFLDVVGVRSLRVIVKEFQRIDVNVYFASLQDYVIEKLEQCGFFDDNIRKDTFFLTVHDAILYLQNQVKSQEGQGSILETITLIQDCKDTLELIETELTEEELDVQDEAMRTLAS", "assay": "Inhibition of SLC26A4 (unknown origin) expressed in rat FRT cells coexpressing YFP halide-sensing protein assessed as iodide-chloride exchange at 25 uM incubated for 2 sec by fluorescence quenching analysis", "assay_type": "cell-based"}}, "note": "Activity calls are given as the source filed them. The rule behind the calls is not given here.", "data": [{"smiles": "CCOC(=O)c1nc(N(C)Cc2ccccc2)c2c(C)noc2n1", "values": [{"measurement": "inhibition", "setting": "[1]", "result": "inactive"}, {"measurement": "inhibition", "setting": "[2]", "result": "Active"}, {"measurement": "IC50", "setting": "[3]", "result": 1000, "unit": "nM"}, {"measurement": "inhibition", "setting": "[4]", "result": "inactive"}]}]}
